Reference: the RNAGym collection of RNA variant scans (doi:10.1101/gad.245936.114)
Fewer inactive variants are shown than the library holds.

B1: tRNA (parent)
chain: CUCUCGGUAGCCAAGUUGGUUUAAGGCGCAAGACUUUAAUUUAUCACUACGAAAUCUUGAGAUCGGGCGUUCGACUCGCCCCCGGGAGAUUUUUUCCUCGAGCAA

Variants of: B1
Assay: nonsense suppression (GFP-seq) (ratio to wild type); higher = more function; SUP4oc tRNA, yeast GFP reporter sort-seq
Procedure, shortened: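 Each variant's nonsense suppression (GFPSEQ) is a cell-share-weighted bin median GFP/RFP relative to the unmutated parent tRNA. Yeast with genome-integrated tRNA variants from a ~3% random-mutation library, a galactose-driven GFP ochre reporter and RFP were grown in raffinose/galactose medium with 80 mg/L adenine, then sorted into GFP/RFP bins for Illumina sequencing. Variants needed ≥100 reads and ≥30 cells.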

Compared with A13G G61C, U21C A54U U57C G59A A89G is lower in nonsense suppression: 0.0301 for the first, at most 0.026 for the second.

U20C C27G and G28A C34G G59A cannot be ordered by nonsense suppression: at most 0.026 for the first, at most 0.026 for the second.

Going from A9C A13G to U21A C75A, the nonsense suppression rises from 0.0462 to 0.947.

Going from U20G A33G to U16G G67A, the nonsense suppression falls from 0.18 to 0.178.

Compared with C12A G25C C68G, A13C G73A is higher in nonsense suppression: at most 0.026 for the first, 0.394 for the second.

C27A G61U G86U and A60U G65U A74C C82A cannot be ordered by nonsense suppression: at most 0.026 for the first, at most 0.026 for the second.

Going from G25A G26U C56G to U76A, the nonsense suppression falls from 0.0585 to at most 0.026.

Compared with U58A G61A, U17G G61U is higher in nonsense suppression: 0.0532 for the first, 0.832 for the second.

First: U17G G61C
Second: U21A C34G C82U A89U
The nonsense suppression of the first is higher: 0.371 for the first, at most 0.026 for the second.

Compared with C1G C29A C34U, G28A C81U is higher in nonsense suppression: at most 0.026 for the first, 1.2 for the second.

Compared with A14U A33U C34G G59C, C12U G85U is higher in nonsense suppression: at most 0.026 for the first, 0.0919 for the second.

A74G C75A G86C and G19C U22C C68U cannot be ordered by nonsense suppression: at most 0.026 for the first, at most 0.026 for the second.

Compared with U57A G85U, G19U U55G is lower in nonsense suppression: 0.0736 for the first, at most 0.026 for the second.

Compared with U8A A30G, G26C G67A is lower in nonsense suppression: 0.0404 for the first, at most 0.026 for the second.

Going from U17G U55C to C3U C12U, the nonsense suppression falls from 0.0769 to 0.039.

Compared with U22A G61C, C56G G78C is lower in nonsense suppression: 0.203 for the first, at most 0.026 for the second.

First: A23U A60G
Second: G7C U55C
The nonsense suppression of the first is lower: 0.0537 for the first, 0.0823 for the second.

Going from U4G U71A to C1G A87G, the nonsense suppression falls from 0.0967 to at most 0.026.

First: C11G A31U
Second: U58A A60C
The nonsense suppression of the first is lower: at most 0.026 for the first, 0.0508 for the second.

U35A U57G C81U G85C A87U and C34A G69A cannot be ordered by nonsense suppression: at most 0.026 for the first, at most 0.026 for the second.

First: U4C A13U G78A
Second: A13U A24G
The nonsense suppression of the first is lower: 0.424 for the first, 0.96 for the second.

A14C G59C G85A and G78C A89U cannot be ordered by nonsense suppression: at most 0.026 for the first, at most 0.026 for the second.

Compared with C68U U71C, U4C G7U U8C G69C is lower in nonsense suppression: 0.0274 for the first, at most 0.026 for the second.

A24U A60G G65U G88C A89G and C29G G59A C80G cannot be ordered by nonsense suppression: at most 0.026 for the first, at most 0.026 for the second.

First: C3G U16G G66A
Second: A30C U58G
The nonsense suppression of the first is lower: at most 0.026 for the first, 1.02 for the second.

Compared with A54U U76C, U2G G6C G18A G67C G86A A87U is lower in nonsense suppression: 1.08 for the first, at most 0.026 for the second.

G7C A14C G61U A74U A87G and U20C C83G G86A cannot be ordered by nonsense suppression: at most 0.026 for the first, at most 0.026 for the second.

Going from U63A G85U to C12U G25U, the nonsense suppression falls from 0.23 to 0.192.

Compared with C12U G25C, U4G C79U is lower in nonsense suppression: 0.184 for the first, 0.173 for the second.

Compared with G73A A87U, C1G G61A G78U A87C is lower in nonsense suppression: 0.0409 for the first, at most 0.026 for the second.

C3U G6U U22G C81G and G18U G25U G67C cannot be ordered by nonsense suppression: at most 0.026 for the first, at most 0.026 for the second.

First: A9G U63C A74U C75U C79U
Second: G26C C29G
The nonsense suppression of the first is lower: at most 0.026 for the first, 0.0685 for the second.

Going from C1A U8A U55C A89U to A31G C75U, the nonsense suppression rises from at most 0.026 to 1.05.

U57C C79U and C5U C68U cannot be ordered by nonsense suppression: at most 0.026 for the first, at most 0.026 for the second.

U4A G7U U76A and G61C G69C C79G G84C cannot be ordered by nonsense suppression: at most 0.026 for the first, at most 0.026 for the second.

First: U17C C29A G65A C72U C77U
Second: U63G G73A
The nonsense suppression of the first is lower: at most 0.026 for the first, 0.189 for the second.

U8A U55G C81G and C1A A31U G84A G88A cannot be ordered by nonsense suppression: at most 0.026 for the first, at most 0.026 for the second.

Compared with U21G A54C, U16A G28A is higher in nonsense suppression: 0.764 for the first, 1.11 for the second.

Going from G28C U71C to U16C G61A U63A, the nonsense suppression rises from 0.112 to 0.186.

Compared with U17C A24C, U2C A24G A31C A60C C82A G85C is lower in nonsense suppression: 0.276 for the first, at most 0.026 for the second.

First: G78A C83A
Second: C75A G78C
The nonsense suppression of the first is lower: at most 0.026 for the first, 1 for the second.

C12U G25C U57G C83G and A13C G18U G26A A31U cannot be ordered by nonsense suppression: at most 0.026 for the first, at most 0.026 for the second.

Compared with U21G A24U, A13C A30G is higher in nonsense suppression: 0.0683 for the first, 0.892 for the second.

Compared with U2A U22G C29A C34A, C11U G84C A89C is lower in nonsense suppression: 0.221 for the first, at most 0.026 for the second.

Going from U22C C68U to U20C C77U, the nonsense suppression falls from 1.16 to 0.0349.

Compared with C3U C68U, A24G U63G C80A G85C is lower in nonsense suppression: 0.201 for the first, at most 0.026 for the second.

Compared with A24G A31G, C1U C12A is lower in nonsense suppression: 0.0322 for the first, at most 0.026 for the second.

First: U21C
Second: U21A
The nonsense suppression of the first is lower: 0.954 for the first, 1.02 for the second.

First: G66C C82U
Second: C12G U71G
The nonsense suppression of the first is lower: at most 0.026 for the first, 0.859 for the second.

First: G7U G65A U76A
Second: U22G C75A
The nonsense suppression of the first is lower: at most 0.026 for the first, 0.927 for the second.

First: U4G U17G G69A
Second: G61C G85C
The nonsense suppression of the first is lower: at most 0.026 for the first, 0.045 for the second.

C27A G59U and U8C A24U U71C cannot be ordered by nonsense suppression: at most 0.026 for the first, at most 0.026 for the second.

First: C3U G6C A9U A13G A23G A60G G69C
Second: A31U A60U
The nonsense suppression of the first is lower: at most 0.026 for the first, 0.647 for the second.

Compared with A13U A62C, U17G A54G U55G is lower in nonsense suppression: 0.029 for the first, at most 0.026 for the second.

Compared with U2A G61A, G6C U16A C56G U57C U58C U71C is lower in nonsense suppression: 0.0448 for the first, at most 0.026 for the second.

C1U C3U C12U and C34G U57A cannot be ordered by nonsense suppression: at most 0.026 for the first, at most 0.026 for the second.

Going from C3G A13U to G66A C75A, the nonsense suppression rises from 0.0541 to 1.18.

First: A13C G84A
Second: C27G C68G G84A
The nonsense suppression of the first is higher: 0.175 for the first, at most 0.026 for the second.

First: G7C C29G A30G G61U U70C G85C
Second: A13C U17C U22G G85A
The nonsense suppression of the first is lower: at most 0.026 for the first, 0.81 for the second.

Compared with G6A C81U, C3A C29U A87G is lower in nonsense suppression: 0.0651 for the first, at most 0.026 for the second.

Compared with U22C C34G G88A, U20C U21A is higher in nonsense suppression: at most 0.026 for the first, 0.188 for the second.

First: U17G A30G
Second: U20C C29U
The nonsense suppression of the first is higher: 0.397 for the first, 0.0276 for the second.

A23C U57C and A33C U63A cannot be ordered by nonsense suppression: at most 0.026 for the first, at most 0.026 for the second.

Compared with U16G A23G, U8G C56U is lower in nonsense suppression: 0.129 for the first, at most 0.026 for the second.

First: C3A G66C
Second: A13U C79U
The nonsense suppression of the first is lower: at most 0.026 for the first, 0.175 for the second.

Going from U16A A30G to A13U A30U, the nonsense suppression falls from 0.312 to 0.0763.

Going from A13C G61A C75G to A54C U57A, the nonsense suppression falls from 0.761 to 0.0382.

U17A A33C U76C C79A C80U and C11G C56G G84U cannot be ordered by nonsense suppression: at most 0.026 for the first, at most 0.026 for the second.

Compared with U8A G26C A31U U55A U71A, G28C U57C is higher in nonsense suppression: at most 0.026 for the first, 0.0349 for the second.

Compared with A31G A54U, U21C U76C is higher in nonsense suppression: 0.627 for the first, 1.06 for the second.

First: C1U U20A G73C
Second: C3G C27U U57C G59A G61A
The nonsense suppression of the first is higher: 0.722 for the first, at most 0.026 for the second.

Going from C3G U4G to G78U G85C, the nonsense suppression rises from 0.0277 to 0.0488.

G25U C34A U71A U76A and U22C A30U C83A cannot be ordered by nonsense suppression: at most 0.026 for the first, at most 0.026 for the second.

First: U8G C27U
Second: G15A U16A
The nonsense suppression of the first is lower: at most 0.026 for the first, 0.0275 for the second.

First: A13G C64G
Second: U21G U63G
The nonsense suppression of the first is lower: at most 0.026 for the first, 0.0367 for the second.

U22G A31U U63C U71A and G15A U21C C82A cannot be ordered by nonsense suppression: at most 0.026 for the first, at most 0.026 for the second.

First: A9G U22C
Second: U17G C75U A87G
The nonsense suppression of the first is lower: 0.323 for the first, 0.77 for the second.

First: U21G G61U
Second: G78A C79G
The nonsense suppression of the first is higher: 0.554 for the first, 0.0629 for the second.

U8G U57C and G59C C75G cannot be ordered by nonsense suppression: at most 0.026 for the first, at most 0.026 for the second.

C3A A9G C64G and C5U A62U G69C A87U cannot be ordered by nonsense suppression: at most 0.026 for the first, at most 0.026 for the second.

Compared with A60U U70C U76C, A60U C81U is higher in nonsense suppression: at most 0.026 for the first, 0.818 for the second.

First: A24G U55C
Second: U16A A31G G86U
The nonsense suppression of the first is higher: 0.0553 for the first, at most 0.026 for the second.

Compared with A9U C12G U35G C72A, A31U C75A is higher in nonsense suppression: at most 0.026 for the first, 0.758 for the second.

In the case of U16G C29U A89C, the nonsense suppression is reported as at most 0.026.
